Measurements as given in ChEMBL document CHEMBL2062474, “Discovery and preliminary SAR of bisbenzylisoquinoline alkaloids as inducers of C/EBPα” (Bioorg Med Chem, 2012).

What was measured:
U-937 [1] = assay: Induction of rat C/EBPalpha expression transfected in human U937 cells after 24 hrs by luciferase reporter gene assay relative to ATRA; type: functional
Outline: (§1)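 Engineered U937 line (4X C/EBPα binding site driving a luciferase reporter) incubated 24 h with or without sample in 384-well plates, in triplicate, across multiple 2-fold doses. Luminescence was read after adding Britelite reagent. ATRA ran on each plate as positive control. Fold induction was normalized to ATRA induction.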

U-937 [2] = assay: Induction of rat C/EBPalpha expression transfected in human U937 cells at 25 uM after 24 hrs by luciferase reporter gene assay relative to ATRA; type: functional; outline: as §1
U-937 [3] = assay: Cytotoxicity against human U937 cells after 24 hrs by alamar blue assay; type: cell-based; conditions: U-937, 24 h
Outline: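 U937 cells exposed to test sample for 24 h in 384-well format. Toxicity read by Alamar Blue fluorescence and expressed as growth relative to untreated U937 cells. Value is the concentration giving 50% growth inhibition, from multiple 2-fold doses tested in triplicate.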

[4] = Cytotoxicity against human U937 cells assessed as cell growth at 25 uM after 24 hrs by alamar blue assay; type: cell-based, U-937; conditions: read-out: Activity
Outline: (§2)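 U937 cells engineered with a multimerized C/EBPα binding site driving luciferase were incubated with compound in 384-well format, in triplicate, at multiple 2-fold doses. Toxicity was read by Alamar Blue fluorescence. Growth is expressed relative to untreated U937 cells.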

U-937 [5] = assay: Induction of rat C/EBPalpha expression transfected in human U937 cells at 50 uM after 24 hrs by luciferase reporter gene assay relative to ATRA; type: functional; outline: as §1
[6] = Cytotoxicity against human U937 cells assessed as cell growth at 50 uM after 24 hrs by alamar blue assay; type: cell-based, U-937; conditions: read-out: Activity; outline: as §2
U-937 [7] = assay: Induction of rat C/EBPalpha expression transfected in human U937 cells at 12 uM after 24 hrs by luciferase reporter gene assay relative to ATRA; type: functional; outline: as §1
[8] = Cytotoxicity against human U937 cells assessed as cell growth at 12 uM after 24 hrs by alamar blue assay; type: cell-based, U-937; conditions: read-out: Activity; outline: as §2
U-937 [9] = assay: Induction of rat C/EBPalpha expression transfected in human U937 cells at 3.1 uM after 24 hrs by luciferase reporter gene assay relative to ATRA; type: functional
Outline: (§3)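 U937 cells carry a luciferase reporter driven by a multimerized C/EBPα binding site (U937 4X C/EBPα). Cells incubated 24 h with or without test sample in 384-well plates, then luciferase read by luminescence. ATRA included on each plate as positive control, and fold induction normalized to ATRA. Multiple 2-fold doses tested in triplicate.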

[10] = Cytotoxicity against human U937 cells assessed as cell growth at 3.1 uM after 24 hrs by alamar blue assay; type: cell-based, U-937; conditions: read-out: Activity
Outline: (§4)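 U937 cells incubated 24 h with test sample in multiple 2-fold doses, tested in triplicate, in 384-well format. Cell growth read by Alamar Blue fluorescence relative to untreated U937 cells. Value is growth at the concentration giving maximum C/EBPα fold induction.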

U-937 [11] = assay: Induction of rat C/EBPalpha expression transfected in human U937 cells at 6.2 uM after 24 hrs by luciferase reporter gene assay relative to ATRA; type: functional; outline: as §3
[12] = Cytotoxicity against human U937 cells assessed as cell growth at 6.2 uM after 24 hrs by alamar blue assay; type: cell-based, U-937; conditions: read-out: Activity; outline: as §4
U-937 [13] = assay: Induction of rat C/EBPalpha expression transfected in human U937 cells at 0.78 uM after 24 hrs by luciferase reporter gene assay relative to ATRA; type: functional; outline: as §3
[14] = Cytotoxicity against human U937 cells assessed as cell growth at 0.78 uM after 24 hrs by alamar blue assay; type: cell-based, U-937; conditions: read-out: Activity; outline: as §4
U-937 [15] = assay: Induction of rat C/EBPalpha expression transfected in human U937 cells after 24 hrs by luciferase reporter gene assay relative to control; type: functional; outline: as §3
HL-60 = assay: Induction of rat C/EBPalpha expression transfected in human HL60 cells after 24 hrs by luciferase reporter gene assay relative to control; type: functional

COc1cc2c(cc1Oc1ccc(OC)c3c1C[C@H]1c4c(cc(OC)c(OC)c4-3)CCN1C)C[C@H]1c3c(cc(OC)c(OC)c3-2)CCN1C
MED (U-937 [1]): >50 µM
fold change (FC) (U-937 [2]): 0.9
IC50 (U-937 [3]): > 50 µM
viability at 24 h, 25 µM [4]: 61%

COc1cc2c3cc1Oc1c(OC)c(OC)cc4c1[C@@H](Cc1ccc(O)c(c1)Oc1ccc(cc1)C[C@@H]3N(C)CC2)N(C)CC4 [BERBAMINE]
MED (U-937 [1]): 25 µM
fold change (FC) (U-937 [5]): 1.2
IC50 (U-937 [3]): > 50 µM
viability at 24 h, 50 µM [6]: 70%

COc1ccc2cc1Oc1ccc(cc1)C[C@H]1c3c(cc4c(c3Oc3cc5c(cc3OC)CCN(C)[C@@H]5C2)OCO4)CCN1C [CEPHARANTHINE]
MED (U-937 [1]): 12 µM
fold change (FC) (U-937 [7]): 1
IC50 (U-937 [3]): > 50 µM
viability at 24 h, 12 µM [8]: 87%

COc1cc2c3cc1Oc1cc(ccc1O)C[C@@H]1c4c(cc(OC)c(O)c4Oc4cccc(c4)C[C@H]3N(C)CC2)CCN1C [CHONDODENDRINE]
MED (U-937 [1]): 12 µM
fold change (FC) (U-937 [2]): 1.9
IC50 (U-937 [3]): > 50 µM

COc1cc2c3c(O)c1OCc1ccc(cc1)C[C@@H]1c4c(cc(OC)c(OC)c4Oc4ccc(cc4)CC3=NCC2)CCN1C [CISSAMPAREINE]
MED (U-937 [1]): >50 µM
fold change (FC) (U-937 [9]): 0.5
IC50 (U-937 [3]): > 50 µM
viability at 24 h, 3.1 µM [10]: 78%

COc1ccc2cc1Oc1ccc(cc1)CC1=NCCc3cc(OC)c(OC)c(c31)Oc1cc3c(cc1OC)CCN(C)[C@@H]3C2 [EPISTEPHANINE]
MED (U-937 [1]): >50 µM
fold change (FC) (U-937 [11]): 0.9
IC50 (U-937 [3]): > 50 µM
viability at 24 h, 6.2 µM [12]: 99%

COc1ccc2cc1Oc1ccc(cc1)C[C@H]1c3cc(c(OC)cc3CCN1C)Oc1c(OC)c(OC)cc3c1[C@H](C2)N(C)CC3 [FANCHININ]
MED (U-937 [1]): >50 µM
fold change (FC) (U-937 [2]): 0.9
IC50 (U-937 [3]): > 50 µM
viability at 24 h, 25 µM [4]: 69%

COc1ccc2cc1Oc1ccc(cc1)C[C@H]1c3cc(c(OC)cc3CCN1C)Oc1c(O)c(OC)cc3c1[C@H](C2)N(C)CC3 [FANGCHINOLINE]
MED (U-937 [1]): 25 µM
fold change (FC) (U-937 [5]): 2
IC50 (U-937 [3]): > 50 µM
viability at 24 h, 50 µM [6]: 102%

COc1cc2c3cc1Oc1c(OC)c(OC)cc4c1[C@H](Cc1ccc(O)c(c1)-c1cc(ccc1OC)C[C@H]3N(C)CC2)N(C)CC4 [FUNIFERINE]
MED (U-937 [1]): 12 µM
fold change (FC) (U-937 [5]): 2.2
IC50 (U-937 [3]): > 50 µM
viability at 24 h, 50 µM [6]: 94%

COc1cc2c(cc1O)[C@H]1Cc3c(cc(OC)c(OC)c3Oc3cc4c(cc3OC)CCN(C)[C@@H]4Cc3ccc(O)cc3)[C@@H](C2)N1C [HERVELINE O]
MED (U-937 [1]): >50 µM
fold change (FC) (U-937 [2]): 0.46
IC50 (U-937 [3]): > 50 µM
viability at 24 h, 25 µM [4]: 108%

COc1ccc2cc1Oc1ccc(cc1)C[C@H]1c3c(cc(OC)c(O)c3Oc3cc4c(cc3OC)CCN(C)[C@@H]4C2)CCN1C [HOMOAROMOLINE]
MED (U-937 [1]): 3.1 µM
fold change (FC) (U-937 [5]): 1.9
IC50 (U-937 [3]): > 50 µM
viability at 24 h, 50 µM [6]: 80%

COc1ccc2cc1Oc1ccc(cc1)C[C@@H]1c3cc(c(OC)cc3CCN1C)Oc1c(OC)c(OC)cc3c1[C@H](C2)N(C)CC3 [ISOTETRANDRINE]
MED (U-937 [1]): 12 µM
fold change (FC) (U-937 [2]): 1.2
IC50 (U-937 [3]): > 50 µM
viability at 24 h, 25 µM [4]: 69%

COc1ccc(CC2c3cc(OC)c(OC)cc3CCN2C)cc1OC (stereo unspecified) [LAUDANOSINE]
MED (U-937 [1]): >50 µM
fold change (FC) (U-937 [2]): 0

COc1ccc2cc1Oc1ccc(cc1)C[C@H]1NCCc3cc(OC)c(cc31)Oc1c(O)c(OC)cc3c1CCN(C)[C@@H]3C2 [NORPANURENSINE]
MED (U-937 [1]): 12 µM
fold change (FC) (U-937 [5]): 2.5
IC50 (U-937 [3]): > 50 µM
viability at 24 h, 50 µM [6]: 113%

COc1cc2c3cc1Oc1c(O)c(OC)cc4c1[C@@H](Cc1ccc(O)c(c1)Oc1ccc(cc1)C[C@@H]3N(C)CC2)N(C)CC4 [OBAMEGINE]
MED (U-937 [1]): 3 µM
fold change (FC) (U-937 [7]): 2.6
IC50 (U-937 [3]): 25 µM
viability at 24 h, 12 µM [8]: 89%

COc1ccc2cc1Oc1ccc(cc1)C[C@@H]1c3cc(c(OC)cc3CCN1C)Oc1c(OC)c(OC)cc3c1[C@@H](C2)N(C)CC3 [PHAEANTHINE]
MED (U-937 [1]): >50 µM
fold change (FC) (U-937 [7]): 0.75
IC50 (U-937 [3]): 50 µM
viability at 24 h, 12 µM [8]: 104%

COC1=CC2=C3[C@H](Cc4cc5c(c(c4)Oc4ccc(cc4)C[C@H]4c6cc7c(cc6CCN4C)OC[C@@]3(O7)C1=O)OCO5)N(C)CC2 [REPANDULINE]
MED (U-937 [1]): 50 µM
fold change (FC) (U-937 [5]): 1.5
IC50 (U-937 [3]): > 50 µM
viability at 24 h, 50 µM [6]: 67%

COc1ccc2cc1Oc1ccc(cc1)C[C@@H]1c3c(cc(OC)c4c3Oc3cc5c(cc3O4)CCN[C@@H]5C2)CCN1C [TELOBINE]
MED (U-937 [1]): 1.5 µM
fold change (FC) (U-937 [9]): 1.9
IC50 (U-937 [3]): 12 µM
viability at 24 h, 3.1 µM [10]: 82%

COc1cc2c3cc1Oc1c(OC)c(OC)cc4c1[C@H](Cc1cc5c(c(c1)Oc1ccc(cc1)C[C@@H]3N(C)CC2)OCO5)N(C)CC4 [TENUIPINE]
MED (U-937 [1]): 25 µM
fold change (FC) (U-937 [2]): 1.4
IC50 (U-937 [3]): > 50 µM
viability at 24 h, 25 µM [4]: 105%

COc1ccc(C[C@H]2c3cc(OC)c(OC)c(OC)c3CC[N+]2(C)C)cc1Oc1ccc(C[C@H]2c3cc4c(c(OC)c3CC[N+]2(C)C)OCO4)cc1.[I-].[I-] [THALISTYLINE DIMETHOIODIDE]
MED (U-937 [1]): >50 µM
fold change (FC) (U-937 [9]): 0.4
IC50 (U-937 [3]): > 50 µM
viability at 24 h, 3.1 µM [10]: 116%

COc1ccc(C[C@H]2c3cc(OC)c(OC)c(OC)c3CC[N+]2(C)C)cc1Oc1ccc(C[C@H]2c3cc(OC)c4c(c3CCN2C)OCO4)cc1.[Cl-] [THALISTYLINE]
MED (U-937 [1]): >50 µM
fold change (FC) (U-937 [13]): 0.9
IC50 (U-937 [3]): > 50 µM
viability at 24 h, 0.78 µM [14]: 133%

COc1ccc2cc1-c1cc(ccc1O)C[C@H]1c3cc4c(cc3CCN1C)Oc1c(OC)cc3c(c1O4)[C@H](C2)N(C)CC3 [TILIACORININE]
MED (U-937 [1]): 12 µM
fold change (FC) (U-937 [7]): 1.9
IC50 (U-937 [3]): 25 µM
viability at 24 h, 12 µM [8]: 63%

CC1=C(/C=C/C(C)=C/C=C/C(C)=C/C(=O)O)C(C)(C)CCC1 [TRETINOIN]
fold change (FC) (U-937 [15]): 2
fold change (FC) (HL-60): 2

COc1cc2c3c4c1Oc1cc5c(cc1O4)[C@@H](Cc1ccc(O)c(c1)Oc1ccc(cc1)C[C@@H]3N(C)CC2)N(C)CC5 [TRIGILLETINE]
MED (U-937 [1]): >50 µM
fold change (FC) (U-937 [9]): 0.8
IC50 (U-937 [3]): 50 µM
viability at 24 h, 3.1 µM [10]: 108%
